From ChEMBL document CHEMBL1795211, “Evaluation of NTF1836 as an inhibitor of the mycothiol biosynthetic enzyme MshC in growing and non-replicating Mycobacterium tuberculosis” (Bioorg Med Chem, 2011) come the findings set out here.

Series [1] has as its target T1, L-cysteine:1D-myo-inositol 2-amino-2-deoxy-alpha-D-glucopyranoside ligase (Mycobacterium tuberculosis, UniProt P9WJM9).
T1 sequence (P9WJM9 whole entry): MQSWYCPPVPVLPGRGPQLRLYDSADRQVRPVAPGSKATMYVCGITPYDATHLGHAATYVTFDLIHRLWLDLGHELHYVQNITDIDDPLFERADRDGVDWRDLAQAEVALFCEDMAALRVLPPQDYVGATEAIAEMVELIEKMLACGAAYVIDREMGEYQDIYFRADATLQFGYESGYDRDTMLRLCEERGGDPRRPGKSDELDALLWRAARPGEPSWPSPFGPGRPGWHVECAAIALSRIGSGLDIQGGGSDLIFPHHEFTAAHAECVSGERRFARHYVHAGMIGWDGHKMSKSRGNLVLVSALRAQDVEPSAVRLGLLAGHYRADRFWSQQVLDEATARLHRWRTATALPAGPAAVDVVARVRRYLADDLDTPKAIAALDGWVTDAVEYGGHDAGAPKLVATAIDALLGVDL
The series is described as follows: Inhibition of Mycobacterium tuberculosis recombinant MshC assessed as production of Cys-GlcN-Ins from cysteine by HPLC based fluorescence assay.

A short description of series [2]: Antimycobacterial activity against mid-log phase of Mycobacterium tuberculosis Erdman ATCC 35801 after 7 days by 96 well plate assay. The series is classed as functional, Mycobacterium tuberculosis str. Erdman. The conditions noted are these: ATCC 35801, 168 h.
In series [3] the test system is Vero. The series is described as follows: Cytotoxicity against african green monkey Vero cells assessed as cell viability after 48 hrs by neutral red assay. The series is classed as cell-based. The following applies: chlorocebus sabaeus.
Series [4] in a line: Antimycobacterial activity against mid-log phase of Mycobacterium tuberculosis Erdman ATCC 35801 assessed as reduction of viability at 50 to 75 uM after 7 days by 96 well plate assay relative to control. In kind it is functional, Mycobacterium tuberculosis str. Erdman.
Series [5] deals with Mycobacterium tuberculosis str. Erdman. As to the kind of experiment: Antimycobacterial activity against mid-log phase of Mycobacterium tuberculosis Erdman ATCC 35801 assessed as growth inhibition by measuring change on optical density at 600 nm at 30 to 50 uM after 7 days. The series is classed as functional. Summed up: (§1)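 Mid-log Erdman in 7H9 + ADS adjusted to OD600 0.08; 8 mL aliquots with 10–75 µM compound (from DMSO stock) in vented flasks, 7 d at 37 °C; duplicates with DMSO-matched control; growth read as 7-day change in OD600.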

The nature of series [6]: Antimycobacterial activity against mid-log phase of Mycobacterium tuberculosis Erdman ATCC 35801 assessed as reduction of viability at 20 uM after 7 days by 96 well plate assay. The series is classed as functional, Mycobacterium tuberculosis str. Erdman.
For series [7], the system named is Mycobacterium tuberculosis str. Erdman. The series is described as follows: Antimycobacterial activity against mid-log phase of Mycobacterium tuberculosis Erdman ATCC 35801 assessed as growth inhibition after 7 days by 96 well plate assay. In kind it is functional.
The test system is the same in series [8]. As to the kind of experiment: Antimycobacterial activity against mid-log phase of Mycobacterium tuberculosis Erdman ATCC 35801 assessed as growth inhibition by measuring change on optical density at 600 nm after 7 days. The series is classed as functional. Summed up:
as §1

The target of series [9] is T2, L-cysteine:1D-myo-inositol 2-amino-2-deoxy-alpha-D-glucopyranoside ligase (Mycobacterium tuberculosis) (UniProt P9WJM9).
T2 sequence (whole entry): T1 sequence (P9WJM9 whole entry)
The series is described as follows: Inhibition of MshC in Mycobacterium tuberculosis Erdman ATCC 35801 assessed as reduction of Cys-GlcN-Ins accumulation at 10 to 80 uM after 7 days by HPLC based fluorescence assay. The following applies: Mycobacterium tuberculosis str. Erdman.

Series [10] is described as follows: Antimycobacterial activity against non-replicating Mycobacterium tuberculosis Erdman ATCC 35801 nutrient starvation model assessed as reduction viability at 90 uM after 15 days by 96 well plate assay. In kind it is functional, Mycobacterium tuberculosis str. Erdman. Summed up:
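Non-replicating Erdman from nutrient starvation in PBS + 0.05% Tween 80 for 6 weeks; compound dilutions then added and incubation continued 15 d; viable counts by plating serial dilutions on 7H9 agar with OADC; duplicate samples.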

Series [11] relates to Mycobacterium tuberculosis. As to the kind of experiment: Antimycobacterial activity against mid-log phase of Mycobacterium tuberculosis CDC1551 isolated from patient after 7 days by 96 well plate assay. In kind it is functional. The conditions noted are these: CDC1551, 168 h.

The structures appear in SMILES notation. Values after ≈ are worked out from the molar mass of the structure shown. Active and inactive are the calls of the source. The calls are words filed in the database; no cut-off is given here. Bounds are passed on as bounds.

One may read the IC50 as the concentration that gives 50% inhibition. Regarding `CC1CCCN(CCCNC(=O)c2ccc3c(c2)N(Cc2ccccc2F)C(=O)c2ccccc2S3(=O)=O)C1` (configuration not stated), in series [1], the concentration for half-maximal inhibition (IC50) was 800 µM.
On the same count and under the same terms, next, `O=C(NCCCN1CCOCC1)c1ccc2c(c1)N(Cc1cccc(Cl)c1)C(=O)c1ccccc1S2`: 800 µM.
On the same count and under the same terms, next, `CN(CCCNC(=O)c1ccc2c(c1)N(Cc1cccc(Cl)c1)C(=O)c1ccccc1S2)C1CCCCC1`: 280 µM.
Still for that read-out and setting: next, `O=C(NCCCN1CCOCC1)c1ccc2c(c1)N(Cc1cccc(Cl)c1)C(=O)c1ccccc1S2(=O)=O`: 3000 µM.
Regarding `O=C(NCCCN1CCCC1)c1ccc2c(c1)N(Cc1cccc(Cl)c1)C(=O)c1ccccc1S2`, the half-maximal inhibitory concentration (IC50) in series [1] is 130 µM. This compound also displayed an MIC95 in series [2] of 55 µM (≈ 27.8 µg/mL). In series [3], the cytotoxic concentration was found to be 50 µM.
For the compound `O=C(NCC1CCCN1)c1ccc2c(c1)N(Cc1cccc(Cl)c1)C(=O)c1ccccc1S2(=O)=O` (configuration not stated), the IC50 in [1] came out at 2500 µM.
The same measure, in the same setting: under `CN(CCCNC(=O)c1ccc2c(c1)N(Cc1ccccc1)C(=O)c1ccccc1S2(=O)=O)C1CCCCC1` stands 500 µM; under `CN(CCCNC(=O)c1ccc2c(c1)N(Cc1ccc(Cl)cc1)C(=O)c1ccccc1S2(=O)=O)C1CCCCC1`, 330 µM; under `Cc1ccc(CN2C(=O)c3ccccc3S(=O)(=O)c3ccc(C(=O)NCCCN4CCCC4)cc32)c(C)c1`, 1400 µM.
Same read-out and setting: under `Cc1ccc(CN2C(=O)c3ccccc3S(=O)(=O)c3ccc(C(=O)NCCCN4CCOCC4)cc32)c(C)c1` stands > 3000 µM; under `O=C(NCCCN1CCOCC1)c1ccc2c(c1)N(Cc1cccc(Cl)c1)C(=O)c1ccccc1[S+]2[O-]` (racemic), 500 µM.
As for `O=C(NCCCN1CCCC1)c1ccc2c(c1)N(Cc1cccc(Cl)c1)C(=O)c1ccccc1[S+]2[O-]` (racemic), the IC50 in series [1] came to 100 µM. This compound also had an MIC95 in [2] of 55 µM (≈ 28.7 µg/mL). Also, the cytotoxic concentration in series [3] was determined as 50 µM.
For `CCCCN(C)CCCNC(=O)c1ccc2c(c1)N(Cc1cccc(Cl)c1)C(=O)c1ccccc1[S+]2[O-]` (racemic), in series [1], the IC50 is 110 µM.
Consider `CN(CCCNC(=O)c1ccc2c(c1)N(Cc1cccc(Cl)c1)C(=O)c1ccccc1[S+]2[O-])C1CCCCC1` (racemic), for which the Activity in series [4] was 97%; in [6], 50%; in [10], 99%. The figures for the growth inhibition (GI) in series [5], in series [7] and in series [8] were 50%, “Dose-dependent effect” and “Dose-dependent effect”, respectively. In addition, in series [1], the 50% inhibitory concentration (IC50) worked out at 85 µM. Further, in series [2], the MIC95 amounted to 28 µM (≈ 15.8 µg/mL). For the same compound, in series [3], the cytotoxic concentration worked out at 50 µM. Moreover, the inhibition entry in series [9] was “Active”.
As for `O=C(NCCCSC1CCCCC1)c1ccc2c(c1)N(Cc1cccc(Cl)c1)C(=O)c1ccccc1[S+]2[O-]` (racemic), the half-inhibitory concentration (IC50) in [1] was ≥ 1000 µM.
Same read-out and setting: under `CC1CC(C)CN(CCCNC(=O)c2ccc3c(c2)N(Cc2cccc(Cl)c2)C(=O)c2ccccc2[S+]3[O-])C1` (racemic) stands 500 µM.
As to `CCC1CCCCN1CCCNC(=O)c1ccc2c(c1)N(Cc1cccc(Cl)c1)C(=O)c1ccccc1[S+]2[O-]` (racemic), the MIC95 in [11] came to 32 µM (≈ 18.1 µg/mL); in [2], 55 µM (≈ 31 µg/mL). In addition, the half-inhibitory concentration (IC50) in series [1] was found to be 80 µM. Also, in [3], the cytotoxic concentration came out at 100 µM.
In turn, `CC1CCCN(CCCNC(=O)c2ccc3c(c2)N(Cc2cccc(Cl)c2)C(=O)c2ccccc2[S+]3[O-])C1` (racemic) had an MIC95 in series [2] of 55 µM (≈ 30.3 µg/mL). In addition, the cytotoxic concentration in series [3] was 100 µM.
Consider `O=C(NCCN1CCCCCC1)c1ccc2c(c1)N(Cc1cccc(Cl)c1)C(=O)c1ccccc1[S+]2[O-]` (racemic), for which the IC50 in [1] came to 100 µM. For the same compound, the MIC95 in series [2] stood at 28 µM (≈ 15 µg/mL). The cytotoxic concentration in series [3] worked out at 100 µM.
Regarding `CCCN(CCC)CCCNC(=O)c1ccc2c(c1)N(Cc1cccc(Cl)c1)C(=O)c1ccccc1[S+]2[O-]` (racemic), the concentration for half-maximal inhibition (IC50) in series [1] turned out to be 100 µM.
For the compound `CN(CCCNC(=O)c1ccc2c(c1)N(Cc1ccccc1)C(=O)c1ccccc1[S+]2[O-])C1CCCCC1` (racemic), the IC50 in series [1] amounted to 300 µM.
Still for that read-out and setting: next, `CCN1C(=O)c2ccccc2[S+]([O-])c2ccc(C(=O)NCCCN3CCCCCC3)cc21` (racemic): ≥ 3000 µM; `CN(C)CCCNC(=O)c1ccc2c(c1)N(Cc1ccc(Cl)cc1)C(=O)c1ccccc1[S+]2[O-]` (racemic): 340 µM.
Same read-out and setting: under `CN(CCCNC(=O)c1ccc2c(c1)N(Cc1ccc(F)cc1)C(=O)c1ccccc1[S+]2[O-])C1CCCCC1` (racemic) stands > 3000 µM.
Take `CC1CC(C)CN(CCCNC(=O)c2ccc3c(c2)N(Cc2ccccc2F)C(=O)c2ccccc2[S+]3[O-])C1` (racemic): the IC50 in series [1] is > 3000 µM.
Same read-out and setting: next, `Cc1ccc(CN2C(=O)c3ccccc3[S+]([O-])c3ccc(C(=O)NCCCN(C)C4CCCCC4)cc32)c(C)c1` (racemic): 2000 µM.
On the same count and under the same terms, under `CCN(CC)CCCNC(=O)c1ccc2c(c1)N(Cc1ccc(C)cc1C)C(=O)c1ccccc1[S+]2[O-]` (racemic) stands > 3000 µM.
With `CO[C@H]1/C=C/O[C@@]2(C)Oc3c(C)c(O)c4c(O)c(c(/C=N/N5CCN(C)CC5)c(O)c4c3C2=O)NC(=O)/C(C)=C\C=C\[C@H](C)[C@H](O)[C@@H](C)[C@@H](O)[C@@H](C)[C@H](OC(C)=O)[C@@H]1C` [RIFAMPIN], the MIC95 in series [2] stood at 0.24 µM (≈ 0.198 µg/mL).
